Where two headings read alike, the source gives them in different places.
Legend:
Plasma Oxt = format: in vivo, mice; conditions: for half-life: male, mouse; for time of return of plasma Oxt concentration to baseline / half-life / AUCG / AUCI / Cmax: plasma; for AUCG / AUCI / Cmax: nasal 12 μg, ELISA, mean ± s.e.m.
How it was run: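 Male Oxt KO and wildtype C57BL/6J mice received Oxt (12 µg total) nasally (2 × 6 μl saline pipetted bilaterally on the rhinarium) or i.p. (0.1 ml saline). Blood was drawn through a jugular catheter every 30 min for 2 h and double-centrifuged (6000 rpm, 15 min, 4°C). Plasma plus an equal volume of 0.1% TFA was extracted on C18 Sep-Pak columns and assayed by Oxt ELISA. Cmax, T1/2, AUCG (pg*30 min/sample) and AUCI were calculated.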

[1] = format: in vivo, mice; conditions: for Cmax in amygdala ECF adjusted for recovery rate: adjusted for recovery rate (4.58%)
How it was run: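 Male Oxt KO and wildtype C57BL/6J mice, housed singly. The day before, mice were anaesthetised with tribromoethanol and fitted with a jugular catheter and two linear microdialysis probes (18 kDa cut-off) in amygdala and hippocampus. Oxt (12 µg total) was given nasally (2 × 6 μl saline on the rhinarium) or i.p. in 0.1 ml saline. Dialysates were taken every 30 min for 2 h, vacuum-dried without heat, stored at -80°C, and measured unextracted by RIA.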

[2] = cited from earlier work
[3] = cited from earlier work; remark: listed apart in the source
[4] = wildtype C57BL/6J male mice, N = 8
[5] = mice and rats, nonhuman primates, humans

CC[C@H](C)[C@@H]1NC(=O)[C@H](Cc2ccc(O)cc2)NC(=O)[C@@H](N)CSSC[C@@H](C(=O)N2CCC[C@H]2C(=O)N[C@@H](CC(C)C)C(=O)NCC(N)=O)NC(=O)[C@H](CC(N)=O)NC(=O)[C@H](CCC(N)=O)NC1=O [Oxt, oxytocin]
time of return of plasma Oxt concentration to baseline (Plasma Oxt; Oxt KO mice, intraperitoneal injection): exceeding 120 minutes | time of return of plasma Oxt concentration to baseline (Plasma Oxt; Oxt KO mice, nasal administration): 90 to 120 min | half-life (Plasma Oxt; C57BL/6J (wildtype), inhaled or intranasal, 12 ug): 25.8 ± 6 min | half-life (Plasma Oxt; C57BL/6J, ip, 12 μg): 32 ± 9.1 min | half-life (Plasma Oxt; Oxt KO, ip, 12 μg): 34.5 ± 8.9 min | AUCG (Plasma Oxt; Oxt KO male mice, N = 7): 7920 ± 1280b pg*30 min/sample | AUCI (Plasma Oxt; Oxt KO male mice, N = 7): 6120± 1280 pg*30 min/sample | Cmax (Plasma Oxt; Oxt KO male mice, N = 7): 131 ± 29 pg/sample | AUCG (Plasma Oxt; [4]): 23,600 ± 4880a pg*30 min/sample | AUCI (Plasma Oxt; [4]): 17,300 ± 5260 pg*30 min/sample | Cmax (Plasma Oxt; [4]): 398± 101 pg/sample | time for which Oxt was detected in circulation (Plasma Oxt; nasal, Oxt KO mice, spiking in the first 30 minutes): 90 min | time of return of Oxt concentration to baseline ([1]; Oxt KO mice, amygdala, intraperitoneal injection): 60 to 90 min | time at which Cmax of Oxt occurred ([1]; after nasal administration, current study, 30-min sampling): 30 to 60 min | Cmax in amygdala ECF adjusted for recovery rate ([1]; intraperitoneal injection, wildtype mice, amygdala): 0.91 ± 0.27 ng/mL | Cmax in amygdala ECF adjusted for recovery rate ([1]; nasal administration, wildtype mice, amygdala): 4.16 ± 1.00 ng/mL | time of peak concentration in brain ECF and plasma ([1]; nasal and intraperitoneal administration, wildtype mice): 30 to 60 min | time for which Oxt remained detectable in amygdala and hippocampus ([1]; nasal, Oxt KO mice): 90 min | share of the total Oxt that reaches the CNS ([2]; intravenous injection): 2×10^−6 | share of the total Oxt that reaches the CNS ([2]; nasal administration): 5×10^−6 | persistence of the rise of plasma Oxt after nasal application ([3]; earlier studies): 75 to 90 min | time of peak of plasma Oxt after nasal application ([3]; earlier studies): 15 to 30 min | time of peak of Oxt in circulation after nasal application [3, 5]: 15 to 30 min | time of return of Oxt in circulation to baseline after nasal application [3, 5]: 75 to 90 min | time of rise in CSF Oxt after nasal application ([3]; ref 22, 23, 28): 15 to 30 min | time of rise in CSF Oxt after nasal application ([3]; ref 24): 75 min | time of rise in CSF Oxt after nasal application ([3]; ref 26): 60 min
